Experimental data reported in ChEMBL document CHEMBL1142121, “Triterpenoids from the floral spikes of Betula platyphylla var. japonica and their reversing activity against multidrug-resistant cancer cells” (J Nat Prod, 2007).
Activity calls are given as the source filed them. No cut-off for these calls is given here.

What was measured:
K562 = experiment: Cytotoxicity against human K562 cells after 48 hrs by MTT assay; format: cell-based; settings: K562, 48 h
Method in brief: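 K562 leukemia cells, 1 × 10^4 cells/well in medium with 10% FBS, preincubated 24 h. Test samples were then added at various concentrations (DMSO final <0.5%) for 48 h at 37 °C, 5% CO2. MTT assay. IC50 was 50% absorbance relative to vehicle controls. Mean ± SE from 3–4 experiments.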

MCF7 = experiment: Cytotoxicity against human MCF7 cells after 48 hrs by MTT assay; format: cell-based; settings: MCF7, 48 h
Method in brief: (§1)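 MCF7 or COLO205 cells in RPMI1640 with 10% FBS, seeded at 5 × 10^3 cells and preincubated 24 h. Graded concentrations (DMSO final <0.5%) were then applied for 48 h at 37 °C, 5% CO2. Proliferation read by MTT. IC50 was the concentration halving absorbance versus vehicle-treated controls. Mean ± SE of 3–4 experiments.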

[1] = Cytotoxicity against human colchicine-resistant KBC2 cells in presence of 2.5 uM colchicine after 48 hrs by MTT assay; format: cell-based; settings: KB-C2, 48 h
Method in brief: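 Colchicine-resistant KB-C2 cells, maintained in DMEM/10% FBS with 2 µg/mL colchicine. Seeded at 5 × 10^3 cells/well, preincubated 24 h, then given graded test concentrations (DMSO final <0.5%) together with 2.5 µM colchicine for 48 h at 37 °C, 5% CO2. MTT read-out. IC50 was 50% of vehicle-control absorbance. Mean ± SE, 3–4 experiments.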

[2] = Cytotoxicity against human colchicine-resistant KBC2 cells after 48 hrs by MTT assay; format: cell-based; settings: KB-C2, 48 h
Method in brief: (§2)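 KB and KB-C2 cells grown in DMEM with 10% FBS, with KB-C2 maintained with 2 µg/mL colchicine. 5 × 10^3 cells/well were preincubated 24 h, then exposed 48 h at 37 °C, 5% CO2 to graded concentrations (DMSO final <0.5%). MTT read-out. IC50 was the concentration giving 50% of vehicle-control absorbance. Mean ± SE of 3–4 experiments.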

[3] = Cytotoxicity against human doxorubicin-resistant K562/Adr cells in presence of 1 uM doxorubicin after 48 hrs by MTT assay; format: cell-based
COLO 205 = experiment: Cytotoxicity against human COLON205 cells after 48 hrs by MTT assay; format: cell-based; settings: COLO 205, 48 h; method in brief: as §1
KB = experiment: Cytotoxicity against human KB cells after 48 hrs by MTT assay; format: cell-based; method in brief: as §2
[4] = Cytotoxicity against human doxorubicin-resistant K562/Adr cells after 48 hrs by MTT assay; format: cell-based
Method in brief: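 Doxorubicin-resistant K562/Adr cells, maintained in RPMI1640/10% FBS containing 0.5 µM doxorubicin. Seeded at 1 × 10^4 cells/well, preincubated 24 h, then incubated 48 h at 37 °C, 5% CO2 with graded test concentrations (DMSO final <0.5%). MTT read-out. IC50 was 50% of vehicle-control absorbance. Mean ± SE, 3–4 experiments.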

MDR = experiment: Reversal of MDR against KBC2 cells assessed as reduction in cytotoxicity of colchicine at 5 ug/ml; format: functional, cell-based; settings: Homo sapiens

| Compound | IC50 (K562) | IC50 (MCF7) | IC50 [1] | IC50 [2] | IC50 [3] | IC50 (COLO 205) | IC50 (KB) | IC50 [4] | Activity (MDR) |
| --- | --- | --- | --- | --- | --- | --- | --- | --- | --- |
| CC(=O)O[C@@H]1CC[C@]2(C)[C@H]3CC[C@@H]4[C@@H]([C@]5(C)CC[C@H](C(C)(C)O)O5)CC[C@@]4(C)[C@]3(C)CC[C@H]2C1(C)C | 41.6 µM | 47.5 µM | 43.6 µM | 89.6 µM | 68.3 µM | 54.2 µM | 44.8 µM | 50.5 µM |  |
| CC(C)(O)[C@H]1CC[C@@](C)([C@H]2CC[C@]3(C)[C@@H]2CC[C@@H]2[C@@]4(C)CC[C@@H](OC(=O)CC(=O)O)C(C)(C)[C@@H]4CC[C@]23C)O1 | 57.5 µM | 64.1 µM | 65.5 µM | 69.6 µM | 42.5 µM | 55.6 µM | 60.8 µM | 47.2 µM |  |
| C=C(C)[C@@H](O)CC[C@](C)(O)[C@H]1CC[C@]2(C)[C@@H]1CC[C@@H]1[C@@]3(C)CCC(=O)C(C)(C)[C@@H]3CC[C@]12C | 40.2 µM | 73.1 µM | 29.8 µM | 78.5 µM | 50.4 µM | 58.8 µM | 70.2 µM | 35.9 µM |  |
| CC(=O)O[C@@H]1C[C@@H]2[C@@]3(C)CC[C@@H](O)C(C)(C)[C@@H]3CC[C@@]2(C)[C@]2(C)CC[C@H]([C@]3(C)CC[C@H](C(C)(C)O)O3)[C@@H]12 | 27.5 µM | 34.2 µM | 3.5 µM | 25.7 µM | 15.3 µM | 36.7 µM | 36.5 µM | 15.4 µM |  |
| CC(=O)O[C@@H]1C[C@@H]2[C@@]3(C)CC[C@@H](OC(C)=O)C(C)(C)[C@@H]3CC[C@@]2(C)[C@]2(C)CC[C@H]([C@]3(C)CC[C@H](C(C)(C)O)O3)[C@@H]12 | 26.2 µM | 78.4 µM | 3 µM | 62.2 µM | 23.9 µM | 58 µM | 35.1 µM | 33.2 µM |  |
| COC(=O)CC(=O)O[C@@H]1CC[C@]2(C)[C@H]3CC[C@@H]4[C@@H]([C@]5(C)CCC(=O)O5)CC[C@@]4(C)[C@]3(C)CC[C@H]2C1(C)C | 47.2 µM | > 100 µM | 3.3 µM | 30.4 µM | 26.5 µM | > 100 µM | 58 µM | 56.1 µM |  |
| CC(C)(O)[C@H]1CC[C@@](C)([C@H]2CC[C@]3(C)[C@@H]2CC[C@@H]2[C@@]4(C)CC[C@@H](O)C(C)(C)[C@@H]4CC[C@]23C)O1 | 48.5 µM | 57.9 µM | 28.6 µM | 55.3 µM | 45.2 µM |  | 43.4 µM | 73.9 µM |  |
| C=C1CC[C@]2(C)CC[C@]3(C)[C@H](CC[C@@H]4[C@@](C)(CCC(=O)O)[C@H](C(=C)C)CC[C@]43C)[C@@H]2[C@H]1C | > 100 µM | > 100 µM | > 100 µM | > 100 µM | > 100 µM | > 100 µM | > 100 µM | > 100 µM |  |
| C=C(C)[C@@H]1CC[C@]2(C)[C@H](CCC3=C4CC(C)(C)CC[C@]4(C)CC[C@]32C)[C@@]1(C)CCC(=O)O | 28 µM | 37.4 µM | 36.3 µM | 58 µM | 24.8 µM | 38.1 µM | 27.5 µM | 25.9 µM |  |
| COC(=O)CC(=O)O[C@@H]1CC[C@]2(C)[C@H]3CC[C@@H]4[C@@H]([C@]5(C)CC[C@H](C(C)(C)O)O5)CC[C@@]4(C)[C@]3(C)CC[C@H]2C1(C)C | 35.4 µM | 63.6 µM | 13.6 µM | 87 µM | 41.1 µM | 57.2 µM | 64.2 µM | 31.1 µM |  |
| C=C(C)[C@@H]1CC[C@]2(C(=O)O)CC[C@]3(C)[C@H](CC[C@@H]4[C@@]5(C)CCC(=O)C(C)(C)[C@@H]5CC[C@]43C)[C@@H]12 [BETUNOLIC ACID] | 16.1 µM | 49 µM | 0.64 µM | 2.3 µM | 48.4 µM | 36.8 µM | 3.8 µM | 73.5 µM |  |
| CC1(C)[C@H](O)CC[C@]2(C)[C@H]3CC[C@@H]4[C@@H]([C@]5(C)CCC(=O)O5)CC[C@@]4(C)[C@]3(C)CC[C@@H]12 [CABRALEAHYDROXYLACTONE] | > 100 µM | > 100 µM | 20.6 µM | > 100 µM | > 100 µM | > 100 µM | > 100 µM | > 100 µM |  |
| CC1(C)C(=O)CC[C@]2(C)[C@H]3CC[C@@H]4[C@@H]([C@]5(C)CCC(=O)O5)CC[C@@]4(C)[C@]3(C)CC[C@@H]12 [CABRALELACTONE] | > 100 µM | 97.9 µM | 28.5 µM | > 100 µM | > 100 µM | > 100 µM | 63.5 µM | > 100 µM |  |
| CC(C)(O)[C@@H]1CC[C@@](C)([C@H]2CC[C@]3(C)[C@@H]2CC[C@@H]2[C@@]4(C)CCC(=O)C(C)(C)[C@@H]4CC[C@]23C)O1 [CABRALEONE] | > 100 µM | > 100 µM | 62.4 µM | > 100 µM | > 100 µM | > 100 µM | > 100 µM | > 100 µM |  |
| CC(C)=CCC[C@](C)(O)[C@H]1CC[C@]2(C)[C@@H]1CC[C@@H]1[C@@]3(C)CCC(=O)C(C)(C)[C@@H]3CC[C@]12C [DIPTEROCARPOL] | > 100 µM | > 100 µM | 38.2 µM | > 100 µM | > 100 µM | > 100 µM | > 100 µM | > 100 µM |  |
| CC(C)(O)[C@H]1CC[C@@]2(C)C1CC[C@]1(C)[C@@H]2CC[C@@H]2[C@@]3(C)CCC(=O)C(C)(C)[C@@H]3CC[C@]21C (stereo not given in full) [HYDROXYHOPANONE] | > 100 µM | > 100 µM | > 100 µM | > 100 µM | > 100 µM | 77.1 µM | > 100 µM | > 100 µM |  |
| COC(=O)CC(=O)O[C@@H]1CC[C@]2(C)[C@H]3C[C@@H](OC(C)=O)[C@@H]4[C@@H]([C@]5(C)CC[C@H](C(C)(C)O)O5)CC[C@@]4(C)[C@]3(C)CC[C@H]2C1(C)C [METHYL PAPYRIFERATE] | 32.6 µM | 48.9 µM | 3.7 µM | 31.1 µM | 10.6 µM | 49.6 µM | 33.8 µM | 36.8 µM | Active |
| C=C(C)[C@@H]1CC[C@]2(C)[C@H](CC[C@@H]3[C@@H]([C@]4(C)CC[C@H](C(C)(C)O)O4)CC[C@]32C)[C@@]1(C)CCC(=O)OC [METHYL SHOREATE] | 45.3 µM | 59.7 µM | 20.1 µM | 93.5 µM | 47.1 µM | 67.7 µM | 66.6 µM | 50.9 µM |  |
| CC(C)(O)[C@H]1CC[C@@](C)([C@H]2CC[C@]3(C)[C@@H]2CC[C@@H]2[C@@]4(C)CCC(=O)C(C)(C)[C@@H]4CC[C@]23C)O1 [OCOTILLONE] | > 100 µM | > 100 µM | 64.2 µM | > 100 µM | > 100 µM | > 100 µM | > 100 µM | > 100 µM |  |
| CC(=O)O[C@@H]1C[C@@H]2[C@@]3(C)CC[C@@H](OC(=O)CC(=O)O)C(C)(C)[C@@H]3CC[C@@]2(C)[C@]2(C)CC[C@H]([C@]3(C)CC[C@H](C(C)(C)O)O3)[C@@H]12 [PAPYRIFERIC ACID] | 47.6 µM | 71.7 µM | 60.1 µM | 66 µM | 34.5 µM | 52.2 µM | 47.8 µM | 42.5 µM |  |
